Measurements from ChEMBL document CHEMBL1130175, “Sulfated galactocerebrosides as potential antiinflammatory agents” (J Med Chem, 1997).

Molecular target: T1, P-selectin (Homo sapiens, UniProt P16109)
T1 sequence (P16109 whole entry): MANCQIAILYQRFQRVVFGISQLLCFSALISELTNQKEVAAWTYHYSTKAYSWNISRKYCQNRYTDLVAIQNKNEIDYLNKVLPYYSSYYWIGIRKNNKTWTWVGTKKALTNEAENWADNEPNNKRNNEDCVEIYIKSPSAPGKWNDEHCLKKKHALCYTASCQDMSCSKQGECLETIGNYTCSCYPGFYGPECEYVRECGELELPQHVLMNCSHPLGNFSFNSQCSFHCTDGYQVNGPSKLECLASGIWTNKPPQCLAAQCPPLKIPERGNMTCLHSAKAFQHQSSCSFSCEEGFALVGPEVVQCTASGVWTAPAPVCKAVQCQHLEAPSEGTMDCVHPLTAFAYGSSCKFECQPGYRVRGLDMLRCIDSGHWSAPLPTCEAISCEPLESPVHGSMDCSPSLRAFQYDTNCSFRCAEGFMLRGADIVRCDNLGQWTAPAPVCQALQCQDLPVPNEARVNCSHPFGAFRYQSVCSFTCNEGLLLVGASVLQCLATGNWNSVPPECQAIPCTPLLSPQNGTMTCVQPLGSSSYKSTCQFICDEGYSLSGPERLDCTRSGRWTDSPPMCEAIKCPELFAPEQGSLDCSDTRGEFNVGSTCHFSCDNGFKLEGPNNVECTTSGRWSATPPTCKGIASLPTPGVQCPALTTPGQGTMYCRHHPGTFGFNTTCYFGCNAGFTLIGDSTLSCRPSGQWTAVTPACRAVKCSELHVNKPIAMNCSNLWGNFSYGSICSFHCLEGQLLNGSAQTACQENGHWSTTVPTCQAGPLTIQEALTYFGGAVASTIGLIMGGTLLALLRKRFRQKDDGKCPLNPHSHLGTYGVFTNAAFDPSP
Assay: In vitro inhibitory concentration against Selectin P in a cell-free binding assay
In short: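 Soluble P-selectin receptor globulin (lectin, EGF and two complement repeat domains fused to an Ig tail), premixed with HRP-conjugated goat anti-human IgG. The complex was incubated on sulfatide-coated ELISA plates with or without test compound, 0.5% DMSO final. Read-out was TMB colour at 450 nm. Eight 2-fold dilutions were tested, mean of duplicates, and IC50 was interpolated from the linear part of the log dose-response curve.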

Row | Structure (SMILES) | IC50 [µM]
1 | CCCCCCCCCCCCC/C=C/[C@@H](O)[C@H](CO[C@@H]1O[C@@H](CO)[C@@H](O)[C@H](OS(=O)(=O)O)[C@@H]1OS(=O)(=O)O)NC(=O)CCCCCCCCCCCCCCC | 0.1
2 | CCCCCCCCCCCCC/C=C/[C@@H](OC(=O)c1ccccc1)[C@H](CO[C@@H]1O[C@@H](COS(=O)(=O)O)[C@@H](OC(C)=O)[C@H](OS(=O)(=O)O)[C@@H]1OC(=O)c1ccccc1)NC(=O)CCCCCCCCCCCCCCC | 1.3
3 | CCCCCCCCCCCCC/C=C/[C@@H](OC(=O)c1ccccc1)[C@H](CO[C@@H]1O[C@@H](COS(=O)(=O)O)[C@@H](O)[C@H](O)[C@@H]1OS(=O)(=O)O)NC(=O)CCCCCCCCCCCCCCC | 0.9
4 | CCCCCCCCCCCCC/C=C/[C@@H](O)[C@H](CO[C@@H]1O[C@@H](COS(=O)(=O)O)[C@@H](O)[C@H](O)[C@@H]1O)NC(=O)CCCCCCCCCCCCCCC | 12
5 | CCCCCCCCCCCCC/C=C/[C@@H](O)[C@H](CO[C@@H]1O[C@@H](COS(=O)(=O)O)[C@@H](O)[C@H](OS(=O)(=O)O)[C@@H]1O)NC(=O)CCCCCCCCCCCCCCC | 2.4
6 | CCCCCCCCCCCCC/C=C/[C@@H](O)[C@H](CO[C@@H]1O[C@@H](COS(=O)(=O)O)[C@@H](O)[C@H](O)[C@@H]1OS(=O)(=O)O)NC(=O)CCCCCCCCCCCCCCC | 1.2
7 | CCCCCCCCCCCCC/C=C/[C@@H](OC(=O)c1ccccc1)[C@H](CO[C@@H]1O[C@@H](CO)[C@@H](O)[C@H](OS(=O)(=O)O)[C@@H]1OS(=O)(=O)O)NC(=O)CCCCCCCCCCCCCCC | 0.1
8 | CCCCCCCCCCCCC/C=C/[C@@H](O)[C@H](CO[C@@H]1O[C@@H](CO)[C@@H](O)[C@H](OS(=O)(=O)O)[C@@H]1O)NC(=O)CCCCCCCCCCCCCCC | 0.6
9 | CCCCCCCCCCCCC/C=C/[C@@H](O)[C@H](CO[C@@H]1O[C@@H](CO)[C@@H](OS(=O)(=O)O)[C@H](O)[C@@H]1O)NC(=O)CCCCCCCCCCCCCCC | 12.5
10 | CCCCCCCCCCCCC/C=C/[C@@H](O)[C@H](CO[C@@H]1O[C@@H](COS(=O)(=O)O)[C@@H](OS(=O)(=O)O)[C@H](O)[C@@H]1O)NC(=O)CCCCCCCCCCCCCCC | 1.7
11 | CCCCCCCCCCCCC/C=C/[C@@H](O)[C@H](CO[C@@H]1O[C@@H](CO)[C@@H](O)[C@H](O)[C@@H]1OS(=O)(=O)O)NC(=O)CCCCCCCCCCCCCCC | 2.5
12 | CCCCCCCCCCCCC/C=C\C(O)C(CO)NC(=O)O[C@@H]1O[C@H](CO)[C@H](O)[C@H](O)[C@H]1O (some centres not stated) [GALACTOCEREBROSIDE] | > 50
